Reference: ChEMBL document CHEMBL4014299, “Synthesis and anti-HIV activities of unsymmetrical long chain dicarboxylate esters of dinucleoside reverse transcriptase inhibitors” (Bioorg Med Chem Lett, 2017)

How the values were obtained:
Format in all cases: cell-based
[1] = Inhibition of HIV1 BaL […] reverse transcriptase infected in human P4R5 MAGI cells assessed as reduction in viral infection after 2 hrs by Galacto-Star beta-galactosidase reporter gene assay; conditions: Human immunodeficiency virus 1, BaL
Summary of the method: (§1)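 Single-round infection against cell-free virus: compounds, virus and target cells incubated together 2 h, cells washed, then cultured a further 48 h. Infection read as HIV-LTR-driven galactosidase expression; EC50 = 50% effective concentration. Line 2 uses the X4 (lymphocytotropic) strain, line 3 the R5 (monocytotropic) strain. DMSO served as negative control and dextran sulfate as positive control. Triplicate (n = 3).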

[2] = Inhibition of HIV1 3B […] reverse transcriptase infected in human P4R5 MAGI cells assessed as reduction in viral infection after 2 hrs by Galacto-Star beta-galactosidase reporter gene assay; conditions: Human immunodeficiency virus 1, 3B; summary of the method: as §1
[3] = Cytotoxicity against human P4R5 MAGI cells after 2 hrs by MTT assay
Summary of the method: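 Cytotoxicity to target cells by MTT assay, giving CC50 (50% toxic concentration). Run in triplicate (n = 3).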

Row | EC50 [1] | EC50 [2] | SMILES | CC50 at 2 h [3]
1 | 129 µM | 34.4 µM | Cc1cn([C@H]2C[C@H](N=[N+]=[N-])[C@@H](CO)O2)c(=O)[nH]c1=O [ZIDOVUDINE] | > 374 µM
2 | 0.55 µM | 1.8 µM | Cc1cn([C@H]2C[C@H](F)[C@@H](COC(=O)CCCCCCCCCCCCC(=O)O)O2)c(=O)[nH]c1=O | > 61 µM
3 | 0.5 µM | 0.4 µM | Cc1cn([C@H]2C[C@H](F)[C@@H](COC(=O)CCCCCCC(=O)OC[C@H]3O[C@@H](n4cc(C)c(=O)[nH]c4=O)C[C@@H]3F)O2)c(=O)[nH]c1=O | > 160 µM
4 | 68.1 µM | 14 µM | Cc1cn([C@H]2C[C@H](N=[N+]=[N-])[C@@H](COC(=O)CCC(=O)OC[C@H]3O[C@@H](n4cc(C)c(=O)[nH]c4=O)C[C@@H]3N=[N+]=[N-])O2)c(=O)[nH]c1=O | > 162 µM
5 | 3 µM | 3.7 µM | Cc1cn([C@H]2C[C@H](F)[C@@H](COC(=O)CCC(=O)OC[C@H]3O[C@@H](n4cc(C)c(=O)[nH]c4=O)C[C@@H]3F)O2)c(=O)[nH]c1=O | > 175 µM
6 | 0.075 µM | 0.047 µM | Cc1cn([C@H]2C[C@H](F)[C@@H](COC(=O)CCCCCCCCCCCCC(=O)OC[C@@H]3O[C@H](n4cc(F)c(N)nc4=O)CS3)O2)c(=O)[nH]c1=O | > 42 µM
7 | 0.07 µM | 0.1 µM | Cc1cn([C@H]2C[C@H](F)[C@@H](COC(=O)CCCCCCCCCCCCC(=O)OC[C@@H]3O[C@H](n4ccc(N)nc4=O)CS3)O2)c(=O)[nH]c1=O | > 43 µM

Further lines, the compound ahead of its results:

Row | SMILES | EC50 [1] | EC50 [2] | CC50 at 2 h [3]
8 | Cc1cn([C@H]2C[C@H](N=[N+]=[N-])[C@@H](COC(=O)CCC(=O)OC[C@H]3O[C@@H](n4cc(C)c(=O)[nH]c4=O)C[C@@H]3F)O2)c(=O)[nH]c1=O | 17.5 µM | 14.7 µM | > 168 µM
9 | Cc1cn([C@H]2C[C@H](F)[C@@H](CO)O2)c(=O)[nH]c1=O [ALOVUDINE] | 3.3 µM | 0.8 µM | > 410 µM
10 | Cc1cn([C@H]2C[C@H](N=[N+]=[N-])[C@@H](COC(=O)CCC(=O)OC[C@@H]3O[C@H](n4ccc(N)nc4=O)CS3)O2)c(=O)[nH]c1=O | 19.2 µM | 16.1 µM | > 173 µM
11 | Nc1ccn([C@@H]2CS[C@H](CO)O2)c(=O)n1 [LAMIVUDINE] | 11.3 µM | 32.7 µM | 80.3 µM
12 | Nc1nc(=O)n([C@@H]2CS[C@H](CO)O2)cc1F [EMTRICITABINE] | 0.7 µM | 1.9 µM | > 200 µM
13 | Nc1ccn([C@@H]2CS[C@H](COC(=O)CCCCCCCCCCCCC(=O)OC[C@@H]3O[C@H](n4cc(F)c(N)nc4=O)CS3)O2)c(=O)n1 | 0.073 µM | 0.18 µM | > 43 µM
14 | Cc1cn([C@H]2C[C@H](F)[C@@H](COC(=O)CCC(=O)OC[C@@H]3O[C@H](n4ccc(N)nc4=O)CS3)O2)c(=O)[nH]c1=O | 42.2 µM | 44.5 µM | > 180 µM
15 | Nc1ccn([C@@H]2CS[C@H](COC(=O)CCCCCCC(=O)OC[C@@H]3O[C@H](n4ccc(N)nc4=O)CS3)O2)c(=O)n1 | 4.7 µM | 26.6 µM | > 168 µM
16 | Cc1cn([C@H]2C[C@H](N=[N+]=[N-])[C@@H](COC(=O)CCCCCCC(=O)OC[C@H]3O[C@@H](n4cc(C)c(=O)[nH]c4=O)C[C@@H]3N=[N+]=[N-])O2)c(=O)[nH]c1=O | < 0.15 µM | 0.2 µM | > 148 µM
